Most compounds without a hit are left out; they make up all but 12% or so of the library.
Lmaj promast: reduces viability of Leishmania major promastigotes. actives 9% (n = 200,000). inhibition, % at 10 µM. resazurin fluorescence viability. AID 1063; in the data active = inhibition above about 50%;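 also: promastigotes grown with compound for 44 hours at 28 °C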
ABCG2 block: blocks JC-1 efflux by human ABCG2 transporter; actives 0.1% (n = 190,000); Q9UNQ0; AID 1325; IgMXP3 cells, flow cytometry; inhibition, % at 6.6 µM;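 active = inhibition above 80%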;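 also: 0% = DMSO and 100% = nicardipine control wells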
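Read-out basis: Efflux inhibition in percent versus controls | Test system: ABCG2 IgMXP3 and barcoded ABCB1 CCRF-Adr cell mix | Quantity: 3 million cells/mL in well | Schedule: 10 min at 25 °C | Control set: Nicardipine as high control, DMSO as low control | Reagent: JC-1 as fluorescent efflux pump substrate | Signal: Flow cytometry of retained JC-1 fluorescence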
WT yeast gro inh: growth inhibition of WT yeast, mitochondrial fusion screen; inhibition, % at 10 µM; mitochondrial fusion phenotypic screen, WT strain; actives 2.1% (n = 190,000); in the data active = inhibition above about 58%; tested in S. cerevisiae
ABCB1 inh: human ABCB1 inhibition, ABCG2 as counter-screen. inhibition, % at 6.6 µM. actives 0.067% (n = 190,000). CCRF-Adr cells, JC-1 efflux, flow cytometry. P08183; in the data active = inhibition above about 40%;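 also: 0% = vehicle and 100% = reference inhibitor; higher value means more JC-1 retained so stronger ABCB1 efflux block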
Target sequence (P08183 whole entry, looked up): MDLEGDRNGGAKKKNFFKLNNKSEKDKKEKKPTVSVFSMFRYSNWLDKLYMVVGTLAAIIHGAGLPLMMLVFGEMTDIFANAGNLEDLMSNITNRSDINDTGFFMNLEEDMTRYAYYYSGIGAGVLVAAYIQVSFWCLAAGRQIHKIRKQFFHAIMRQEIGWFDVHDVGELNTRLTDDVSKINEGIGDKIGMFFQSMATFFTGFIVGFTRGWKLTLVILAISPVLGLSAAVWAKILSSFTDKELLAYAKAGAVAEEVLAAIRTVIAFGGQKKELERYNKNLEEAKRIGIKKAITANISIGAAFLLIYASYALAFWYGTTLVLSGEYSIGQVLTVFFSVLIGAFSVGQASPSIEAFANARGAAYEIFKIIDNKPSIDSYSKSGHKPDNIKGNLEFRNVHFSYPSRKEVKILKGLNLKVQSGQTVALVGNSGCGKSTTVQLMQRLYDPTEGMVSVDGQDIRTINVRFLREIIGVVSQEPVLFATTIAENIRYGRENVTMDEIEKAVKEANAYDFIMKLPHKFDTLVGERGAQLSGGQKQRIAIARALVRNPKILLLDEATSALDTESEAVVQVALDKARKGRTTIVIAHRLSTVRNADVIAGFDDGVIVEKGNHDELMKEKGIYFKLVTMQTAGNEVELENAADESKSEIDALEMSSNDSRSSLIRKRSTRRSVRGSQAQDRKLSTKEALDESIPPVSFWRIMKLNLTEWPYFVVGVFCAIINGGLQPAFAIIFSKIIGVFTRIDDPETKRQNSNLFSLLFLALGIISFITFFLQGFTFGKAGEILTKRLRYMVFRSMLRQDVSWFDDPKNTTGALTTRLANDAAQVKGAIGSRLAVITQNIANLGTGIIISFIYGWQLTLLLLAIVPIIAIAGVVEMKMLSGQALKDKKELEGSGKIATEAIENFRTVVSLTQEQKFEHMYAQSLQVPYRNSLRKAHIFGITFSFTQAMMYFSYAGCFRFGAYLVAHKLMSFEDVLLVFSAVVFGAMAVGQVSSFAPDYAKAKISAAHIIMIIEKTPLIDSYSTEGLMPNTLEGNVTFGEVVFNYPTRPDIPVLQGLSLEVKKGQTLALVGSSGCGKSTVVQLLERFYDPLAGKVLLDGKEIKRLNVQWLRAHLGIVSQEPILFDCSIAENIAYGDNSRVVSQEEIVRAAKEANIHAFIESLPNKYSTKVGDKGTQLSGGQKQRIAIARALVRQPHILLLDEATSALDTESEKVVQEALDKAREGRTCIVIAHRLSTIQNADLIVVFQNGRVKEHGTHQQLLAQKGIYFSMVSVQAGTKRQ
RAM inhibit: blocks the yeast RAM network; S. cerevisiae dse1pr::URA3 reporter, 5-FOA growth OD615, 2 d; analog-sensitive cbk1-as2 kinase mutant strain; inhibition, % at 50 µM; actives 1.8% (n = 190,000);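 active = inhibition above a set limit, 3 SD over mean compound inhibition, cut at about 8.4% in these data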;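 also: 0% = DMSO-only wells with no growth and 100% = 10 µM 1-NA-PP1 full growth; inhibition rescues growth on 5-FOA so higher OD means more RAM inhibition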
Numbers without * were called inactive; x = no result given.

SMILES	Lmaj promast	ABCG2 block	WT yeast gro inh	ABCB1 inh	RAM inhibit
O=C(COC(=O)c1cc(-c2cccc3ccccc23)nc2ccccc12)NC1CCS(=O)(=O)C1 (stereo not given)	69*	15	-40	2	6
C=CCSc1nc(N)c(C(=O)Nc2ccccc2)cc1C#N	10	7	16	0	9.8*
CN(C)C(=O)N1CCC(C(=O)N2CCCC(C(=O)c3cccc4ccccc34)C2)CC1 (stereo not given)	-1	2	-8	3	0
Brc1ccc2[nH]c3c(N4CCc5ccccc5C4)ncnc3c2c1	48	0	30	1	3
Fc1ccccc1Cc1nnc2n1N=C(c1ccc(Cl)cc1)CS2	-3	2	-4	-1	1
COC(=O)c1ccc(Cl)c(-c2ccc(/C=N/NC(=O)Nc3ccccc3)o2)c1	-4	0	8	0	9.0*
CCN(CC)C(=O)C(=O)c1cccn1-c1cccc(OC)c1C#N	-2	2	-9	1	2
Oc1cccc2c(NC(=S)Nc3ccc(SC(F)F)cc3)cccc12	-3	-2	65*	0	3
C/C(=N/N=C1/NC(=O)CC(C(=O)Nc2ccccc2)S1)c1cccs1 (stereo not given)	78*	4	4	0	5
Cn1cc2cc(NC(N)=S)ccc2n1	-6	2	4	0	0
Cc1ccc2c(c1)nnn2C1CCN(CC(=O)NNC(=O)c2ccco2)CC1	-6	4	-8	0	2
CC1CC(=O)C(C2c3ccccc3CCN2C(=O)CCl)C(=O)C1 (stereo not given)	51*	-1	-9	0	1
Cc1noc(C)c1CSCC(=O)N1CCN(c2ccc([N+](=O)[O-])cc2)CC1	16	36	-8	1	2
Cc1cccc2sc(NNC(=O)c3ccc(S(=O)(=O)N4CCCC(C)C4)cc3)nc12 (stereo not given)	96*	-2	-1	-1	3
CC1(C)CC(=O)C(CC(=O)NC2CCCc3ccccc32)C(=O)C1 (stereo not given)	-7	0	-8	0	0
CCCCn1c(=O)nc2n(-c3ccc(Cl)cc3)c3ccccc3cc-2c1=O	-7	3	-11	0	8
c1ccc2sc(NN=C3CCCCCC3)nc2c1	63*	22	44	1	0
COC(=O)NNC(=S)Nc1ccc(Br)cc1	-4	1	-5	0	1
N#Cc1ccc(Cl)cc1NC(=O)COC(=O)[C@H](CCC(N)=O)NC(=O)c1ccc(F)cc1	-6	-3	2	-1	1
COc1ccc(-c2c(C)[nH]n3c(=O)c(Cc4ccccc4)c(C)nc23)cc1	81*	5	-6	0	4
COC(=O)c1ccccc1NC(=O)CN(C)S(=O)(=O)c1cc(C)ccc1OC	21	1	13	0	0
COc1cc2c(cc1OC)C(c1cccs1)N(C(=S)NC(C)C)CC2 (stereo not given)	23	0	7	0	2
O=C(C1=C[C@@H](c2csc3ccccc23)C[C@@H](OCc2ccc(CO)cc2)O1)N1CCN(Cc2ccccc2)CC1	51*	9	94*	5	1
Cc1cc2nc(C)c(Cc3ccccc3)c(=O)n2[nH]1	97*	1	-16	0	0
CCCCNC(=O)c1onc(CCl)c1C(=O)OC	101*	2	14	0	0
SMILES	Lmaj promast	ABCG2 block	WT yeast gro inh	ABCB1 inh	RAM inhibit
Cc1ccc(C(=O)NC(N2CCCC2)C(Cl)(Cl)Cl)cc1 (stereo not given)	0	1	18	0	2
COc1ccc(CN(C)C2c3ccccc3-c3ccccc32)cc1	6	13	69*	1	1
CCCC(=O)NC(Nc1ccccc1F)C(Cl)(Cl)Cl (stereo not given)	10	-6	4	0	0
COc1ccccc1N1C(=O)c2cccc3c(C(=O)O)ccc(c23)C1=O	-2	-1	3	0	0
Cc1ccc(C(=O)N2CCN3C(=O)c4ccccc4C23c2ccccc2)cc1 (stereo not given)	54*	0	35	1	2
O=C(Cc1csc(NC(=O)c2ccc(F)cc2)n1)NO	11	1	-6	1	0
Cc1cc(Br)ccc1OCCCCNC(C)(C)C	100*	3	-2	0	1
C=C(C)C(=O)OCC(=O)NCc1ccccc1	-5	-2	9	0	3
CC1(C)C(O)=C(c2nc3ccccc3[nH]2)C(=N)N1c1ccccc1	82*	3	26	1	4
COC(=O)CSc1nc2cc(OC)ccc2cc1C#N	-3	2	24	0	8
O=c1oc(Nc2cccc(Cl)c2)nc2ccccc12	8	0	3	0	0
CCCCCCN(C(=O)CCCCCN1C(=O)NC(c2ccc(Cl)cc2)C(C(=O)OCc2ccccc2)=C1C)C(C(=O)NCCCC)c1ccc(OCC(=O)OC)c(C(=O)OC)c1 (stereo not given)	1	15	5	2	10*
CCOC(=O)N1CCN(C(=O)c2ccc3nc(N4CCCCC4)sc3c2)CC1	3	5	-2	1	1
O=S(=O)(NCc1ccccc1)c1cccc2cccnc12	64*	2	-1	0	1
Cc1ccc(Nc2cc(-n3nc(C)cc3C)ncn2)c(C)c1	21	3	25	0	9.1*
CC1CC(C)CN(CCCOc2ccccc2[N+](=O)[O-])C1 (stereo not given)	81*	6	4	1	3
COc1ccc(CC2(CO)CCN(C(C)Cc3ccc(Cl)cc3)CC2)cc1 (stereo not given)	86*	1	32	1	1
Cc1ccc(C2CCN(C(=S)Nc3cccc(C)c3)C2)cc1 (stereo not given)	5	-3	78*	-2	6
Cc1ccc(S(=O)(=O)N2CCOCC2)cc1C(=O)Nc1ccc(-c2cn3ccsc3n2)cc1	4	7	-3	1	0
Cc1ccc(-c2nc3cccnc3o2)cc1NC(=O)COc1ccc(Cl)cc1C	94*	8	8	1	1
CCOC(=O)CSc1nc2c(sc3ccccc32)c(=O)n1CCCN1CCOCC1	100*	5	3	2	0
CCOc1ccc(C(c2nnnn2Cc2ccccc2)N2CCN(C(=O)c3ccco3)CC2)cc1 (stereo not given)	23	x	x	x	x
CCC(C)C(=O)Nc1nc(C)c(-c2csc(Nc3cc(Cl)ccc3OC)n2)s1 (stereo not given)	43	-1	24	0	0
CCCCCCC(=O)Nc1nc(C)c(-c2csc(Nc3cc(Cl)ccc3C)n2)s1	5	0	3	0	3
O=C(OCc1csc(-c2ccccc2)n1)c1ccc(O)cc1	7	0	1	0	-1
Cc1cccc(Nc2c([N+](=O)[O-])cc(C(=O)N3CC(=O)Nc4ccccc43)cc2[N+](=O)[O-])c1	82*	2	-17	1	9.5*
